From article PMC2655349 (Nuclear medicine and biology, 2009)
Like-named read-outs stand apart in the source and are kept apart here.

What was measured:
[1] = radiopharmaceutical biodistribution in rats following intravenous injection; type: in vivo, rat; details: male rats, i.v.; for Percentage of Injected Dose per Organ, Blood: blood assumed 7% of body mass
Outline: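 67Ga-labelled chelate prepared with ligand in ethanol containing acetylacetone at 70°C for 20 min, diluted with saline to 5–10% ethanol, filtered, purity checked by C18 TLC. Given 1–5 μCi (0.037–0.185 MBq) via femoral vein to ether-anaesthetised male Sprague-Dawley rats. Organs sampled at 1 min and 2 h. Data given as %ID/organ and %ID/g wet tissue; blood taken as 7% and muscle as 42% of body mass.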

[2] = rats, ref [11], cited from earlier work
[3] = 60-minutes rather than 120-minutes post-injection
[4] = 1 min, based on % injected dose per gram

Compound	Percentage of Injected Dose per Organ, Brain ([1]; 1 min post-injection)	Percentage of Injected Dose per Organ, Heart ([1]; 1 min post-injection)	Percentage of Injected Dose per Organ, Kidney (1) ([1]; 1 min post-injection)	Percentage of Injected Dose per Organ, Liver ([1]; 1 min post-injection)	Percentage of Injected Dose per Organ, Lungs ([1]; 1 min post-injection)	Percentage of Injected Dose per Organ, Spleen ([1]; 1 min post-injection)	Percentage of Injected Dose per Organ, Blood ([1]; 1 min post-injection)	Percentage of Injected Dose per Organ, Brain ([1]; 120 min post-injection)	Percentage of Injected Dose per Organ, Heart ([1]; 120 min post-injection)	Percentage of Injected Dose per Organ, Kidney (1) ([1]; 120 min post-injection)	Percentage of Injected Dose per Organ, Lungs ([1]; 120 min post-injection)	Percentage of Injected Dose per Organ, Spleen ([1]; 120 min post-injection)	Percentage of Injected Dose per Organ, Blood ([1]; 120 min post-injection)	Heart/Blood ratio [2, 3]	Heart/Liver ratio [2, 3]	Heart/Lung ratio [2, 3]	Heart/Blood ratio [2, 4]	Heart/Liver ratio [2, 4]	Heart/Lung ratio [2, 4]
[86Rb+].[Cl-] [[^86Rb]RbCl, [^86Rb]rubidium chloride]	0.08 ± 0.01 Percentage of Injected Dose per Organ	2.86 ± 0.38 Percentage of Injected Dose per Organ	6.7 ± 1.1 Percentage of Injected Dose per Organ	5.4 ± 0.8 Percentage of Injected Dose per Organ	2.0 ± 0.3 Percentage of Injected Dose per Organ	0.32 ± 0.08 Percentage of Injected Dose per Organ	3.61 ± 0.28 Percentage of Injected Dose per Organ	0.12 ± 0.01 Percentage of Injected Dose per Organ	0.69 ± 0.02 Percentage of Injected Dose per Organ	1.01 ± 0.04 Percentage of Injected Dose per Organ	1.11 ± 0.01 Percentage of Injected Dose per Organ	0.71 ± 0.13 Percentage of Injected Dose per Organ	1.43 ± 0.08 Percentage of Injected Dose per Organ						
[C-]#[N+]CC(C)(C)OC.[C-]#[N+]CC(C)(C)OC.[C-]#[N+]CC(C)(C)OC.[C-]#[N+]CC(C)(C)OC.[C-]#[N+]CC(C)(C)OC.[C-]#[N+]CC(C)(C)OC.[Tc] [[^99mTc]Tc-Sestamibi^1+, [^99mTc]Tc-sestamibi]														208 ± 25	5.3 ± 1.7	6.5 ± 1.7	11.1 ± 0.2	1.7 ± 0.1	1.3 ± 0.2
